Target: α-glucosidase (Saccharomyces cerevisiae, UniProt P53341)
Assay: Kinetic study of α-glucosidase inhibition
Format: biochemical
Procedure, shortened: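 Yeast α-glucosidase (0.02 U per well) in 50 mM sodium phosphate, pH 7.0, preincubated with test compound (1.50, 4.00, 8.00 μM, or none) at 37 °C for 15 min. p-Nitrophenyl α-D-glucopyranoside added at 0.1, 0.2, 0.4 or 0.8 mM. A400 followed continuously for 30 min, in triplicate. Analysed by Lineweaver–Burk plot, replot of its slopes against inhibitor concentration, and Dixon plot.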

Sequence of α-glucosidase (P53341 whole entry): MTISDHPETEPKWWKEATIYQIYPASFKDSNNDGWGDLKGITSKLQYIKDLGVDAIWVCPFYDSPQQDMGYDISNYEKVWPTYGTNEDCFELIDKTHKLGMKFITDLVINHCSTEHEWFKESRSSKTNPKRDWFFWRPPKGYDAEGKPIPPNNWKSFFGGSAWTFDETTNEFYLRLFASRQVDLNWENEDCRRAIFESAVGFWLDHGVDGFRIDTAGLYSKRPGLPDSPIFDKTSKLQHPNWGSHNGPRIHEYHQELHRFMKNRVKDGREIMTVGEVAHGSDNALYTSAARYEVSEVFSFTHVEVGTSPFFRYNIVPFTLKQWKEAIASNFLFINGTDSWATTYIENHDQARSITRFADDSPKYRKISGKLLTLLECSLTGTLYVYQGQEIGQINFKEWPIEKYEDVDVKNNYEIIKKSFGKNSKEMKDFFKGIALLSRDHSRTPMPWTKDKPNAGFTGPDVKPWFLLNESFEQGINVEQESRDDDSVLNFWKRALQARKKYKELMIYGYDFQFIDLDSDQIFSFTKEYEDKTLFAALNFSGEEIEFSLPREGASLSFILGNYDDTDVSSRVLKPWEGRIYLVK

**Q.** With O=C(Nc1cccc(Cl)c1)Nc1ccccc1N=Cc1cc(Cl)ccc1O [Compound 5h, 1-(2-{[(5-Chloro-2-hydroxybenzylidene)amino]}phenyl)-3-(3-chlorophenyl)urea] as the compound, how does the “Effect on Km of the enzyme” value read?
**A.** Its value is “increases Km”.

**Q.** What about the “Effect on Vmax of the enzyme” value of the same compound?
**A.** The value was “remains constant”.

**Q.** And the “Mode (type) of inhibition” value?
**A.** The value was “competitive mode of inhibition”.

Reference: publication PMC11403393 (RSC Advances, 2024)
